# Laboratory results taken from ChEMBL document CHEMBL1124389, “Spermexatin and spermexatol: new synthetic spermidine-based siderophore analogues” (1989).
# Columns and labels:
# Format in all cases: functional
# Vibrio cholerae [1] = test: Compound (0.2 mM) was tested for the ability to stimulate growth of Vibrio cholera 1510 at 18 h
# Escherichia coli [2] = test: Compound (50 mM) was tested for the ability to stimulate growth of Escherichia coli RW 193 at 18 h
# Method in brief: (§1)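 Disk-diffusion growth-promotion assay on E. coli RW 193 (FepA+) or its FepA− derivative UT2300. Cells were seeded at 10⁴/mL into Luria agar containing the iron chelator EDDA. Siderophores were dissolved in ethanol at 50, 10, 1 or 0.2 mM, spotted onto sterile disks, and the ethanol was evaporated. Plates were incubated 18 h at 37 °C and scored for growth around the disks. A 10 mM FeCl₃ disk served as positive control.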
# Vibrio cholerae [3] = test: Compound (50 mM) was tested for the ability to stimulate growth of Vibrio cholera Lou 15 at 18 h
# Escherichia coli [4] = test: Compound (10 mM) was tested for the ability to stimulate growth of Escherichia coli RW 193 at 18 h; method in brief: as §1
# Vibrio cholerae [5] = test: Compound (50 mM) was tested for the ability to stimulate growth of Vibrio cholera 1510 at 18 h
# Escherichia coli [6] = test: Compound (10 mM) was tested for the ability to stimulate growth of Escherichia coli UT 2300 at 18 h; method in brief: as §1
# Vibrio cholerae [7] = test: Compound (0.2 mM) was tested for the ability to stimulate growth of Vibrio cholera Lou 15 at 18 h
# Escherichia coli [8] = test: Compound (50 mM) was tested for the ability to stimulate growth of Escherichia coli UT 2300 at 18 h; method in brief: as §1
# Escherichia coli [9] = test: Compound (1 mM) was tested for the ability to stimulate growth of Escherichia coli UT 2300 at 18 h; method in brief: as §1
# Vibrio cholerae [10] = test: Compound (10 mM) was tested for the ability to stimulate growth of Vibrio cholera Lou 15 at 18 h
# Vibrio cholerae [11] = test: Compound (1 mM) was tested for the ability to stimulate growth of Vibrio cholera 1510 at 18 h
# Escherichia coli [12] = test: Compound (0.2 mM) was tested for the ability to stimulate growth of Escherichia coli RW 193 at 18 h; method in brief: as §1
# Vibrio cholerae [13] = test: Compound (1 mM) was tested for the ability to stimulate growth of Vibrio cholera Lou 15 at 18 h
# Escherichia coli [14] = test: Compound (0.2 mM) was tested for the ability to stimulate growth of Escherichia coli UT 2300 at 18 h; method in brief: as §1
# Escherichia coli [15] = test: Compound (1 mM) was tested for the ability to stimulate growth of Escherichia coli RW 193 at 18 h; method in brief: as §1
# Vibrio cholerae [16] = test: Compound (10 mM) was tested for the ability to stimulate growth of Vibrio cholera 1510 at 18 h
# Vibrio cholerae [17] = test: Compound (1 mM) was tested for the ability to stimulate growth of Vibrio cholera Lou 15 at 42h
# Vibrio cholerae [18] = test: Compound (10 mM) was tested for the ability to stimulate growth of Vibrio cholera Lou 15 at 42h
# Vibrio cholerae [19] = test: Compound (0.2 mM) was tested for the ability to stimulate growth of Vibrio cholera Lou 15 at 42h
Compound,Growth zone (Vibrio cholerae [1]) [mm],Growth zone (Escherichia coli [2]) [mm],Growth zone (Vibrio cholerae [3]) [mm],Growth zone (Escherichia coli [4]) [mm],Growth zone (Vibrio cholerae [5]) [mm],Growth zone (Escherichia coli [6]) [mm],Growth zone (Vibrio cholerae [7]) [mm],Growth zone (Escherichia coli [8]) [mm],Growth zone (Escherichia coli [9]) [mm],Growth zone (Vibrio cholerae [10]) [mm],Growth zone (Vibrio cholerae [11]) [mm],Growth zone (Escherichia coli [12]) [mm],Growth zone (Vibrio cholerae [13]) [mm],Growth zone (Escherichia coli [14]) [mm],Growth zone (Escherichia coli [15]) [mm],Growth zone (Vibrio cholerae [16]) [mm],Growth zone (Vibrio cholerae [17]) [mm],Growth zone (Vibrio cholerae [18]) [mm],Growth zone (Vibrio cholerae [19]) [mm]
CN(O)C(=O)CCC(=O)NCCCCN(CCCNC(=O)CCC(=O)N(C)O)C(=O)CCC(=O)N(C)O,0,12,19,0,0,0,16,12,0,17,0,0,17,0,0,0,,,
CN(O)C(=O)CCCC(=O)NCCCCN(CCCNC(=O)CCCC(=O)N(C)O)C(=O)CCCC(=O)N(C)O,0,18,12,10,12,10,,16,0,,0,0,,0,0,0,0,0,0
O=C(N[C@H]1COC(=O)[C@@H](NC(=O)c2cccc(O)c2O)COC(=O)[C@@H](NC(=O)c2cccc(O)c2O)COC1=O)c1cccc(O)c1O [ENTEROBACTIN],0,,,,,0,0,,0,28,0,28,22,0,40,0,,,
CN(O)C(=O)CCC(=O)N(CCCCNC(=O)c1cccc(O)c1O)CCCNC(=O)c1cccc(O)c1O [SPERMEXATOL],0,21,36,12,28,0,,0,0,,0,0,,0,0,0,0,0,0
CC1OC(c2cccc(O)c2O)=NC1C(=O)NCCCN(CCCNC(=O)c1cccc(O)c1O)C(=O)C1N=C(c2cccc(O)c2O)OC1C (centres undefined) [VIBRIOBACTIN],0,0,,0,0,0,32,0,0,32,0,0,32,0,0,0,,,
